# ChEMBL document CHEMBL4049387, “Combination of l-Carnitine with Lipophilic Linkage-Donating Gemcitabine Derivatives as Intestinal Novel Organic Cation Transporter 2-Targeting Oral Prodrugs” (J Med Chem, 2017)
# The source made the active and inactive calls. The rule behind the calls is not given here.
# What was measured:
# [1] = Stability of the compound in pH 6.8 phosphate buffer at 5 uM by HPLC method; type: physicochemical; conditions: pH 6.8, 5 µM
# Outline: (§1)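 Compound dissolved at 5 µM in phosphate buffer (pH 1.2, 6.8 or 7.4), held at 37 °C for 24 h. Aliquots taken at intervals and analysed by HPLC. t1/2 = 0.693/k from linear regression of pseudo-first-order kinetics.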
# BXPC-3 [2] = test: Cytotoxicity against human BxPC3 cells assessed as decrease in cell viability after 48 hrs by MTT assay; type: functional, cell-based
# Outline: (§2)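 BxPC-3 and Caco-2 cells exposed to compounds for 48 h. Viability read by MTT assay kit. IC50 calculated from dose-response.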
# [3] = biological target: T1, Organic cation/carnitine transporter 2 (Homo sapiens, UniProt O76082); test: Ratio of drug transport assessed as OCTN2 transporter mediated drug uptake in human Caco2 cells at 100 uM in absence of L-carnitine to drug transport assessed as OCTN2 transporter mediated drug uptake in human Caco2 cells at 100 uM in presence of L-carnitine; type: ADME, cell-based; conditions: caco-2, 100 µM
# T1 sequence (O76082 whole entry): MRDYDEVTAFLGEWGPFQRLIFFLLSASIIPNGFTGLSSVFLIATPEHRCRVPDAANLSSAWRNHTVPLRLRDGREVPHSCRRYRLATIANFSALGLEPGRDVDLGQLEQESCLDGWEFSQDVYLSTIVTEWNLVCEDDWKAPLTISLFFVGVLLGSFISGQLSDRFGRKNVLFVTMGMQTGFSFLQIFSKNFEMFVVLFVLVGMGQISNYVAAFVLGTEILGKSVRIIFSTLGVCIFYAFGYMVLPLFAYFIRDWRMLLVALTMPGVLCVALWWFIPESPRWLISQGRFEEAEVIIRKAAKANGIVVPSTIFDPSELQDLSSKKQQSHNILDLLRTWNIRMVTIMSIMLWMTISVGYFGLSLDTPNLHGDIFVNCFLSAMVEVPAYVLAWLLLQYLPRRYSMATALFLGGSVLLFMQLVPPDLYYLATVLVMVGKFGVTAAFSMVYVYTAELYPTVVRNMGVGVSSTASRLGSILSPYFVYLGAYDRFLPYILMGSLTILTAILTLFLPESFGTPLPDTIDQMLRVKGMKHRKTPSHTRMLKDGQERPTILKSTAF
# [4] = Oral bioavailability in Wistar rat at 50 mg/kg administered as single dose in presence of L-carnitine by UPLC-MS/MS method; type: ADME, organism-based; conditions: in vivo, with L-carnitine
# Outline: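 Rats dosed orally with prodrug at a gemcitabine-equivalent dose of 50 mg/kg, co-administered with 40 mM L-carnitine. Serial blood at 5 min–24 h into THU-pretreated heparinized tubes. Plasma measured by UPLC-MS/MS. Absolute bioavailability calculated against iv gemcitabine at 7.5 mg/kg.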
# [5] = biological target: T1, Organic cation/carnitine transporter 2; test: Ratio of drug transport assessed as OCTN2 transporter mediated drug uptake in human Caco2 cells at 1 to 800 uM in presence of Na+ to drug transport assessed as OCTN2 transporter mediated drug uptake in human Caco2 cells at 1 to 800 uM in presence of N-methyl-D-glucamine; type: ADME, cell-based; conditions: caco-2, 800 µM
# [6] = Half life in pH 7.4 phosphate buffer at 5 uM by HPLC method; type: physicochemical; outline: as §1
# [7] = Oral bioavailability in Wistar rat at 50 mg/kg administered as single dose by UPLC-MS/MS method; type: ADME, organism-based; conditions: in vivo
# Outline: (§3)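 Wistar rats, six per group, single oral dose equivalent to 50 mg/kg gemcitabine; separate group given gemcitabine iv at 7.5 mg/kg. Oral sampling at 5, 10, 15, 30 min and 1, 2, 4, 6, 8, 12, 24 h; iv at 15, 30 min and 2, 4, 8, 12, 24 h. Blood into THU-pretreated heparinized tubes, centrifuged 3000 × g 15 min, plasma at -80 °C. Prodrug and gemcitabine quantified by UPLC-MS/MS. F = AUCpo×Div/AUCiv/Dpo×100%.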
# Rattus norvegicus [8] = test: AUC (0 to 24 hrs) in Wistar rat at 50 mg/kg, po administered as single dose by UPLC-MS/MS method; type: ADME, organism-based; design: dose 50 mg/kg, time < 24 hr, route oral; conditions: in vivo; outline: as §3
# [9] = Terminal half-life in Wistar rat at 50 mg/kg, po administered as single dose by UPLC-MS/MS method; type: ADME, organism-based; conditions: in vivo, read-out: beta t1/2 (converted); outline: as §3
# [10] = biological target: T1, Organic cation/carnitine transporter 2; test: Ratio of drug transport assessed as OCTN2 transporter mediated cell permeability in human Caco2 cells at 25 uM in absence of L-carnitine to drug transport assessed as OCTN2 transporter mediated cell permeability in human Caco2 cells at 25 uM in presence of L-carnitine; type: ADME, cell-based; conditions: caco-2, 25 µM
# Outline: (§4)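 Caco-2 cells seeded at 1.0×10^5 cells/well on 0.4 µm polycarbonate inserts, cultured 21 days in MEM; monolayers with TEER over 250 Ω·cm² used. Compound at 25 µM final in HBSS, added apically, with or without 100 µM L-carnitine, 37 °C. Basolateral samples taken at 15, 30, 45, 60, 90, 120 min. Analysed by UPLC-MS/MS to give Papp. Triplicate runs.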
# [11] = Half life in rat hepatic homogenates at 5 uM by HPLC method; type: ADME, tissue-based, Liver
# Outline: (§5)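 Compound at 5 µM final in rat plasma, 20% rat hepatic homogenate or 20% rat intestinal homogenate at 37 °C for 24 h. Homogenates made by homogenizing 0.3 g saline-washed tissue in 1 mL saline, spun 13,000 rpm 4 °C 5 min. Sampled at intervals, analysed by HPLC. t1/2 = 0.693/k.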
# [12] = Half life in rat plasma at 5 uM by HPLC method; type: ADME, cell-free; outline: as §5
# [13] = biological target: T2, Organic cation/carnitine transporter 2 (Rattus norvegicus, UniProt O70594); test: Ratio of drug transport assessed as OCTN2 transporter mediated effective permeability in rat duodenum at 76 uM in absence of L-carnitine to drug transport assessed as OCTN2 transporter mediated effective permeability in rat duodenum at 76 uM in presence of L-carnitine; type: ADME
# T2 sequence (O70594 whole entry): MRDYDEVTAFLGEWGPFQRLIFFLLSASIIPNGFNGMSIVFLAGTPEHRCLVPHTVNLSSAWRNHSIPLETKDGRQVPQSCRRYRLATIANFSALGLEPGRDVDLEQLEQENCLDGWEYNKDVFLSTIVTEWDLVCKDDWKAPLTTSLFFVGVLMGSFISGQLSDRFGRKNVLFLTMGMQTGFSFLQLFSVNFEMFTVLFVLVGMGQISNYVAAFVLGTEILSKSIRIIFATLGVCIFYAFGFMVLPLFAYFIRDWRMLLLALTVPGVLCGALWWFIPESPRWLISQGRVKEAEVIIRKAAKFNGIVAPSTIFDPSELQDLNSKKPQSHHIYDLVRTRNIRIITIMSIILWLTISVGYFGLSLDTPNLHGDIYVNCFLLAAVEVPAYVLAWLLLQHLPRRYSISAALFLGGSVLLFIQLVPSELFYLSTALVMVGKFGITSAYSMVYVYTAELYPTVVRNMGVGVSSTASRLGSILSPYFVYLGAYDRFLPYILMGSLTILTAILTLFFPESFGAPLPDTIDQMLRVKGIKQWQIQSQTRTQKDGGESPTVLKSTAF
# [14] = Half life in rat intestinal homogenates at 5 uM by HPLC method; type: ADME, tissue-based, Intestine; outline: as §5
# [15] = Half life in pH 1.2 phosphate buffer at 5 uM by HPLC method; type: physicochemical; outline: as §1
# [16] = biological target: T1, Organic cation/carnitine transporter 2; test: Drug transport assessed as OCTN2 transporter mediated cell permeability in human Caco2 cells across apical to basolateral side at 25 uM after 15 to 120 mins by UPLC-MS/MS method relative to gemcitabine; type: ADME, cell-based; conditions: caco-2, 25 µM; outline: as §4
# [17] = Drug level in Wistar rat portal blood at 50 mg/kg administered as single dose at 2 hrs by UPLC-MS/MS method; type: ADME, organism-based; conditions: read-out: Drug uptake
# Outline: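 Rats given single oral dose equivalent to 50 mg/kg gemcitabine. Portal vein and systemic plasma sampled at 2 h. Prodrug and gemcitabine measured by UPLC-MS/MS.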
# [18] = biological target: T1, Organic cation/carnitine transporter 2; test: Drug transport assessed as Vmax for OCTN2 transporter mediated drug uptake in human Caco2 cells after 10 mins by Eadie-Hofstee plot method; type: ADME, cell-based; conditions: caco-2, 10 min
# [19] = Tmax in Wistar rat at 50 mg/kg, po administered as single dose by UPLC-MS/MS method; type: ADME, organism-based; conditions: in vivo; outline: as §3
# [20] = biological target: T2, Organic cation/carnitine transporter 2; test: Ratio of drug transport assessed as OCTN2 transporter mediated effective permeability in rat jejunum at 76 uM in absence of L-carnitine to drug transport assessed as OCTN2 transporter mediated effective permeability in rat jejunum at 76 uM in presence of L-carnitine; type: ADME
# OCTN2 = test: Ratio of drug transport in OCTN2 (unknown origin) expressing HEK293 cells assessed as transporter-mediated drug uptake at 25 uM to drug uptake in HEK293 cells at 25 uM; type: ADME, cell-based; conditions: human, HEK293 cells expressing OCTN2, against HEK293 cells
# Outline: (§6)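 OCTN2-transfected HEK293 cells and mock HEK293 cells incubated with 25 µM compound at 37 °C for 15 min, then cellular uptake measured; n = 2.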
# [21] = Half life in pH 6.8 phosphate buffer at 5 uM by HPLC method; type: physicochemical; outline: as §1
# BXPC-3 [22] = test: Cytotoxicity against human BxPC3 cells assessed as decrease in cell viability at 0.1 to 200 uM after 48 hrs by MTT assay; type: functional, cell-based; outline: as §2
# [23] = Cmax in Wistar rat at 50 mg/kg, po administered as single dose by UPLC-MS/MS method; type: ADME, organism-based; design: dose 50 mg/kg, route oral; conditions: in vivo; outline: as §3
# [24] = Tmax in Wistar rat at 7.5 mg/kg, iv administered as single dose by UPLC-MS/MS method; type: ADME, organism-based; conditions: in vivo; outline: as §3
# [25] = Terminal half-life in Wistar rat at 7.5 mg/kg, iv administered as single dose by UPLC-MS/MS method; type: ADME, organism-based; conditions: in vivo, read-out: beta t1/2 (converted); outline: as §3
# [26] = Cmax in Wistar rat at 7.5 mg/kg, iv administered as single dose by UPLC-MS/MS method; type: ADME, organism-based; design: dose 7.5 mg/kg, route intravenous; conditions: in vivo; outline: as §3
# [27] = Drug uptake in HEK293 cells at 25 uM after 15 mins by UPLC-MS/MS method; type: ADME, cell-based; conditions: human, hek293, 0.25 h; outline: as §6
# Rattus norvegicus [28] = test: AUC (0 to 24 hrs) in Wistar rat at 7.5 mg/kg, iv administered as single dose by UPLC-MS/MS method; type: ADME, organism-based; design: dose 7.5 mg/kg, time < 24 hr, route intravenous; conditions: in vivo; outline: as §3
smiles,measurement,setting,value
C[N+](C)(C)CC(CC(=O)[O-])OC(=O)CCC(=O)Nc1ccn([C@@H]2O[C@H](CO)[C@@H](O)C2(F)F)c(=O)n1 (some centres not stated),Stability,[1],Stable
same,Activity,BXPC-3 [2],Dose-dependent effect
same,Ratio,[3],2.2 to 3.7
same,bioavailability,[4],6%
same,Ratio,[5],2 to 10
same,half-life at 5 µM,[6],28.4 h
same,bioavailability,[7],12%
same,AUC,Rattus norvegicus [8],14900 ng·h/mL
same,half-life,[9],6.2 h
same,Ratio,[10],1.6 to 3.6
same,half-life at 5 µM,[11],15.5 h
same,half-life at 5 µM,[12],3.7 h
same,Ratio,[13],25
same,half-life at 5 µM,[14],50.9 h
same,half-life at 5 µM,[15],5.5 h
same,fold change (FC),[16],5 to 15
same,concentration at 2 h,[17],2460 ng/mL
same,Vmax,[18],0.2013 nmol/mg
same,Tmax,[19],1 h
same,Ratio,[20],25
same,uptake ratio at 25 µM,OCTN2,3 to 8
CCCC(=O)Nc1ccn([C@@H]2O[C@H](CO)[C@@H](O)C2(F)F)c(=O)n1,half-life at 5 µM,[6],10.3 h
same,AUC,Rattus norvegicus [8],9030 ng·h/mL
same,half-life,[9],4.3 h
same,half-life at 5 µM,[11],32.7 h
same,half-life at 5 µM,[12],1.7 h
same,half-life at 5 µM,[21],45.9 h
same,half-life at 5 µM,[14],116 h
same,half-life at 5 µM,[15],1 h
same,Tmax,[19],1.9 h
C[N+](C)(C)CC(CC(=O)[O-])OC(=O)CCCCCCC(=O)Nc1ccn([C@@H]2O[C@H](CO)[C@@H](O)C2(F)F)c(=O)n1 (some centres not stated),Activity,BXPC-3 [2],Dose-dependent effect
same,Ratio,[3],2.2 to 3.7
same,AUC,Rattus norvegicus [8],11100 ng·h/mL
same,half-life,[9],2.3 h
same,Ratio,[10],1.6 to 3.6
same,fold change (FC),[16],5 to 15
same,Vmax,[18],0.4344 nmol/mg
same,Tmax,[19],1.2 h
C[N+](C)(C)CC(CC(=O)[O-])OC(=O)CCCCCCCCC(=O)Nc1ccn([C@@H]2O[C@H](CO)[C@@H](O)C2(F)F)c(=O)n1 (some centres not stated),Activity,BXPC-3 [2],Dose-dependent effect
same,Ratio,[3],2.2 to 3.7
same,AUC,Rattus norvegicus [8],15900 ng·h/mL
same,half-life,[9],5.4 h
same,Ratio,[10],1.6 to 3.6
same,Vmax,[18],0.3884 nmol/mg
same,Tmax,[19],1.8 h
Nc1ccn([C@@H]2O[C@H](CO)[C@@H](O)C2(F)F)c(=O)n1 [GEMCITABINE],Activity,BXPC-3 [22],Active
same,Cmax,[23],1320 ng/mL
same,Tmax,[24],0.5 h
same,bioavailability,[7],3.2%
same,AUC,Rattus norvegicus [8],5620 ng·h/mL
same,half-life,[9],2.3 h
same,half-life,[25],4.4 h
same,Cmax,[26],7100 ng/mL
same,concentration at 2 h,[17],199 ng/mL
same,Drug uptake,[27],Not Active
same,Tmax,[19],1.7 h
same,AUC,Rattus norvegicus [28],26700 ng·h/mL
